Measured values from article PMC7134334 (Neuropharmacology, 2016).

How the values were obtained:
[1] = tested on: WT Kv3.1 channels and VSD chimeras (S1-S4, S1-S3a, S3b-S4); assay type: cell-based; conditions: block calculated at depolarizing potentials of V1/2 +30 mV
[2] = tested on: Kv3.1_S1-S3a_2.1; test: Patch-clamp current inhibition by gambierol, Kv3.1_S1-S3a_2.1 chimera; assay type: cell-based; conditions: read-out: IC50 (concentration that induces 50% current inhibition); Kv3.1_S1-S3a_2.1 in Ltk− cells; n = 3
How it was run: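 Ltk− mouse fibroblasts (DMEM, 10% horse serum) transiently PEI-transfected with channel cDNA and patch-clamped 20–28 h later at 20–23 °C. Bath (mM): NaCl 130, KCl 4, CaCl2 1.8, MgCl2 1, HEPES 10, glucose 10, pH 7.35; pipette KCl-based with BAPTA, ATP, pH 7.2. Toxin perfused from DMSO stock (final DMSO ≤0.5%). Remaining current at +40 mV Hill-fitted for IC50; mean ± SEM over cells.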

[3] = tested on: Kv3.1_S3b-S4_2.1; test: Patch-clamp current inhibition by gambierol, Kv3.1_S3b-S4_2.1 chimera; assay type: cell-based; conditions: read-out: IC50 (concentration that induces 50% current inhibition); Kv3.1_S3b-S4_2.1 in Ltk− cells; n = 4
How it was run: (§1)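 Ltk− mouse fibroblasts (DMEM, 10% horse serum) transiently PEI-transfected with 15–200 ng cDNA, recorded ~20–28 h later at 20–23 °C. Bath (mM): NaCl 130, KCl 4, CaCl2 1.8, MgCl2 1, HEPES 10, glucose 10, pH 7.35. Pipette: KCl 110, K4BAPTA 5, K2ATP 5, MgCl2 1, HEPES 10, pH 7.2. Fast-perfused, final DMSO ≤0.5%. Fraction of current left at +40 mV Hill-fitted for IC50. Cells with >5 mV voltage error excluded. Mean ± SEM over cells.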

[4] = tested on: Kv2.1 V404T_S3b-S4_3.1; test: Patch-clamp current inhibition by gambierol, Kv2.1 V404T_S3b-S4_3.1 chimera; assay type: cell-based
How it was run: as §1

[5] = molecular target: T1, Kv3.1 (Homo sapiens, UniProt P48547); test: Patch-clamp current inhibition by gambierol, WT Kv3.1 in Ltk− cells; assay type: cell-based; conditions: read-out: IC50 (concentration that induces 50% current inhibition); WT Kv3.1 expressed in Ltk− cells; mean ± SEM
T1 sequence (P48547 1-511): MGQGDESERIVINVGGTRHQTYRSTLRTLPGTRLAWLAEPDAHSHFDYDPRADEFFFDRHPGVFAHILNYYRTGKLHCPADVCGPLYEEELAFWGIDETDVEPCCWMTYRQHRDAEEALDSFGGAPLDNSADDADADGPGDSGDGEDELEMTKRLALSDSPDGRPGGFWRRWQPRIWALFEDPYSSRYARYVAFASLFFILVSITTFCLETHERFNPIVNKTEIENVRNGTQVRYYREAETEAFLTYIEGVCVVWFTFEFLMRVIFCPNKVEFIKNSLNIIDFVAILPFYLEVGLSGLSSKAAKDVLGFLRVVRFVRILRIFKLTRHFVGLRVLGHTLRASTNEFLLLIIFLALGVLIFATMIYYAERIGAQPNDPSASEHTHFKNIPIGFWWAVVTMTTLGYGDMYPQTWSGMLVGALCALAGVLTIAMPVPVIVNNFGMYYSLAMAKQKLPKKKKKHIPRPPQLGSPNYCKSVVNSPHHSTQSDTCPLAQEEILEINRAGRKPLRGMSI
How it was run: as §1

[6] = tested on: Kv3.1_S1-S4_2.1; test: Patch-clamp current inhibition by gambierol, Kv3.1_S1-S4_2.1 chimera; assay type: cell-based; conditions: read-out: IC50 (concentration that induces 50% current inhibition); Kv3.1_S1-S4_2.1 in Ltk− cells; n = 4
How it was run: as §1

[7] = molecular target: T1, Kv3.1; conditions: ref Kopljar et al., 2013; cited from earlier work

SMILES	differences in IC50 values between WT channels and chimeras [1]	IC50 [2]	IC50 [3]	fold difference compared to the Kv2.1 V404T mutant ([4]; Kv2.1 V404T_S3b-S4_3.1 vs previously reported Kv2.1 V404T value)	IC50 ([4]; read-out: IC50 (concentration that induces 50% current inhibition), Kv2.1 V404T_S3b-S4_3.1 in Ltk− cells, n = 3)	IC50 [5]	IC50 [6]	shift of the voltage dependence of activation to more positive potentials [7]
O=C(NCC1CCCCN1)c1cc(OCC(F)(F)F)ccc1OCC(F)(F)F (centres unmarked) [Flecainide]	< 2 fold	–	–	–	–	–	–	–
C=CC/C=C\C=C/[C@H]1O[C@H]2C[C@H]3O[C@H]4CC[C@H]5O[C@H]6C[C@@]7(C)O[C@@]8(C)[C@@H](O)C[C@H](CCCO)O[C@@H]8C[C@@H]7O[C@@H]6C[C@@H]5O[C@]4(C)C[C@]3(C)O[C@@H]2C=C[C@]1(C)O [gambierol, Gambierol]	–	1.9 ± 0.2 nM	143 ± 28 nM	~ 2 fold	900 ± 41 nM	1.2 ± 0.2 nM	280 ± 40 nM	more than +120 mV
